Experiments:
[1] = target: T1, Pro-cathepsin H (Homo sapiens, UniProt P09668); assay: Inhibition of human recombinant cathepsin H
T1 sequence (P09668 whole entry): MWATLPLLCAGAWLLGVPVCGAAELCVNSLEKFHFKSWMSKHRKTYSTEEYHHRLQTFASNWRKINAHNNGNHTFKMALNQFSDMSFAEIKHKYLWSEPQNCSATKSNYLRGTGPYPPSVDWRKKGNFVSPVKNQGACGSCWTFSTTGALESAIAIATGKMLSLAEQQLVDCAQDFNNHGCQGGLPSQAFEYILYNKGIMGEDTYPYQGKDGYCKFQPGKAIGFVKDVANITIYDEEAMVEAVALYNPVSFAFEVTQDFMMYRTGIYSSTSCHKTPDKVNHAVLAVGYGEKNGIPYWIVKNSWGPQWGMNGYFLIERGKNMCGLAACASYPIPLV

[2] = Oral bioavailability in Beagle dog at 2 mg/kg; format: ADME, organism-based, Canis lupus familiaris; details: in vivo
[3] = Intrinsic clearance in dog hepatocytes at 1 uM after 5 to 120 mins by LC-MS/MS method; format: ADME, cell-based, Canis lupus familiaris, Hepatocyte
In short: (§1)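 Hepatocyte intrinsic clearance for rat and dog, given in µL/min/10^6 cells.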

[4] = Intrinsic clearance in rat hepatocytes assessed per 10^6 cells at 1 uM after 10 to 90 mins by LC-MS/MS method; format: ADME, cell-based, Hepatocyte
[5] = target: T2, Cathepsin G (Homo sapiens, UniProt P08311); assay: Inhibition of human recombinant cathepsin G
T2 sequence (P08311 whole entry): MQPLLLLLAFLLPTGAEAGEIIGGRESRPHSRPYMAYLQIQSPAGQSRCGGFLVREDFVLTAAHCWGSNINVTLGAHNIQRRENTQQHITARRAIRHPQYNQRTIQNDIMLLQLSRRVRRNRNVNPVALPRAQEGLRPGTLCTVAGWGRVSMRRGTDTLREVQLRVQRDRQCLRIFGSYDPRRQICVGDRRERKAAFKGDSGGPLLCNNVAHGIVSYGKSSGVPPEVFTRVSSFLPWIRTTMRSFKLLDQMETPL

[6] = physchem; details: octanol/water, pH 7.4
[7] = Clearance in Beagle dog at 1 mg/kg, iv and 2 mg/kg, po; format: ADME, organism-based, Canis lupus familiaris; details: in vivo
[8] = Oral bioavailability in Han Wistar rat at 3 mg/kg; format: ADME, organism-based; details: in vivo
In short: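 Han Wistar rat PK with 1 mg/kg iv and 3 mg/kg po doses, both in pH3 buffer. Clearance is given in ml/min/kg, Vss in L/kg and t1/2 in h.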

[9] = Volume of distribution at steady state in Sprague-Dawley rat at 1 mg/kg, iv or 3 mg/kg, po; format: ADME, organism-based; details: in vivo, read-out: Vdss
[10] = target: T3, Cathepsin K (Homo sapiens, UniProt P43235); assay: Inhibition of human recombinant cathepsin K
T3 sequence (P43235 whole entry): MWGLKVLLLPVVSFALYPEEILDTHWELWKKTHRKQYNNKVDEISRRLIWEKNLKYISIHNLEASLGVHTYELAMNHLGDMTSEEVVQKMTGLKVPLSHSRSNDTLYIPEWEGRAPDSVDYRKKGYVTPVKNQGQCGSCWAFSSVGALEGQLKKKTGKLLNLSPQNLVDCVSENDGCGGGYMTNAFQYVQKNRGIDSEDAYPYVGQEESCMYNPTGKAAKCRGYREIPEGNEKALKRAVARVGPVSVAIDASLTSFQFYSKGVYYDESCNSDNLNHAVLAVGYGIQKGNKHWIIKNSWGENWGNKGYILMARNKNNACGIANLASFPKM

[11] = Apparent permeability across basolateral to apical side in human Caco2 cells at 10 uM after 2 hrs by LC-MS/MS method; format: ADME, cell-based; details: Caco-2
In short: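 Caco-2 bidirectional permeability run as P_app, given in cm/s x 10^-6.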

[12] = target: Cathepsin D (Homo sapiens, UniProt P07339); assay: Inhibition of human recombinant cathepsin D
Cathepsin D, sequence (P07339 65-162 limits assumed): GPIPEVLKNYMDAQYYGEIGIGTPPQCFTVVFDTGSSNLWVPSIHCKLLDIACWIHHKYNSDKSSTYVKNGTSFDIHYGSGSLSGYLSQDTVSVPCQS
Cathepsin D, sequence (P07339 169-412 limits assumed): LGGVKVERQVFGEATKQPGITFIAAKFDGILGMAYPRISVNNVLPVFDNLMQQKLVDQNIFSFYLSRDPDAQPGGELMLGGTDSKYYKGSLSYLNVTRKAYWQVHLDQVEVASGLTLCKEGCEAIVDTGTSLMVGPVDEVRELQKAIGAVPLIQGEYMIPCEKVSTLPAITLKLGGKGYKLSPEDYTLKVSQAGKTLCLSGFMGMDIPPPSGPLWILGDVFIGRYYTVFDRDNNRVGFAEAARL

[13] = target: T4, Dipeptidyl peptidase 1 (Mus musculus, UniProt P97821); assay: Inhibition of mouse DPP1 using Gly-Arg-AMC as substrate preincubated for 30 mins followed by substrate addition by fluorometric assay
T4 sequence (P97821 whole entry): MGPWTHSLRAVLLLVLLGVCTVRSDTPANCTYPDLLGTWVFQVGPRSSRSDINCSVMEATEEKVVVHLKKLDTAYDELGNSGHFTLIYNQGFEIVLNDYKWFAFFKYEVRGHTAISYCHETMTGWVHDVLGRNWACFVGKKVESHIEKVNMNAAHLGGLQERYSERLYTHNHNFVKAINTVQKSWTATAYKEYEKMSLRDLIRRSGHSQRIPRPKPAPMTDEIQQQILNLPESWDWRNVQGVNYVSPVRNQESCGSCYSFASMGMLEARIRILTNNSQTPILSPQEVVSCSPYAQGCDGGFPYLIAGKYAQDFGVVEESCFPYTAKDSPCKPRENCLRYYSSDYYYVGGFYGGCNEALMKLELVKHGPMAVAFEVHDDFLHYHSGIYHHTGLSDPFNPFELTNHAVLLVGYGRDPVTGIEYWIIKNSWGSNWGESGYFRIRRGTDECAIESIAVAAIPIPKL
In short: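 Recombinant mouse DPP1 enzyme, tested under the same conditions as the human assay. Fluorometric assay in piperazine-based buffer.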

[14] = target: Voltage-gated inwardly rectifying potassium channel KCNH2 (Homo sapiens, UniProt Q12809)
Voltage-gated inwardly rectifying potassium channel KCNH2, sequence (Q12809 whole entry): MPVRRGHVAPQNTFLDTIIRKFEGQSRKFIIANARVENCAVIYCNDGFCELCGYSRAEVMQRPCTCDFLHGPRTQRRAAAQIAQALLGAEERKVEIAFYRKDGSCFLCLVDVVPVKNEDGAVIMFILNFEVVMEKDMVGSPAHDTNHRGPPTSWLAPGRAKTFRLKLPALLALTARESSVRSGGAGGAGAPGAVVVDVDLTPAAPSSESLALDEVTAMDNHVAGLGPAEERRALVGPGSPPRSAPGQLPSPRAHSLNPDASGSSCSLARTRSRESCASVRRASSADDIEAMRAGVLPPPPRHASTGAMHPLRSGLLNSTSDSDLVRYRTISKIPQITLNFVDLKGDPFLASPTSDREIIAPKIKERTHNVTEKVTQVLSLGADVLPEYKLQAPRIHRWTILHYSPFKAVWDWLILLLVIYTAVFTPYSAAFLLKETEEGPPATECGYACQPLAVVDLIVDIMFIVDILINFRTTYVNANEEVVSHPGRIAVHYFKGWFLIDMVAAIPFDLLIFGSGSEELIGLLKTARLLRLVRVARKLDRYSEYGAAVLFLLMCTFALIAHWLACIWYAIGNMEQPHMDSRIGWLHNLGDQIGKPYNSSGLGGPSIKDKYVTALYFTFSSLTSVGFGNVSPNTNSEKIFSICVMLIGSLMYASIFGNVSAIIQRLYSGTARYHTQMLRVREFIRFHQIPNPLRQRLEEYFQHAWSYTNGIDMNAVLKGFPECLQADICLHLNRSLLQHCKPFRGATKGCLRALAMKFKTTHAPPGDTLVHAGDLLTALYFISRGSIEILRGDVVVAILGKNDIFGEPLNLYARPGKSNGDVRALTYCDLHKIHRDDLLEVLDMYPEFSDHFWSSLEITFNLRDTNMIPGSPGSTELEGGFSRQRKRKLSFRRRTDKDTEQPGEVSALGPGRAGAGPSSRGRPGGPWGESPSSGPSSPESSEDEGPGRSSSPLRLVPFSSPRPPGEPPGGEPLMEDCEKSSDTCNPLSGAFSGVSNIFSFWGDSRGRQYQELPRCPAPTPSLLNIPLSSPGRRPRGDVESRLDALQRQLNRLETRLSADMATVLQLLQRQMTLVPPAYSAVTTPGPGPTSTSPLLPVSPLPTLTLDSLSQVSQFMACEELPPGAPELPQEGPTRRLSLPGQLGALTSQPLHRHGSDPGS

[15] = Apparent permeability across apical to basolateral side in human Caco2 cells at 10 uM after 1 hr by LC-MS method; details: Caco-2
[16] = Protein binding in dog plasma at 10 uM after 6 hrs by LC-MS/MS method; format: ADME, cell-free, Canis lupus familiaris; details: read-out: PPB (converted)
[17] = Intrinsic clearance in rat hepatocytes at 1 uM after 5 to 120 mins by LC-MS/MS method; format: ADME, cell-based, Hepatocyte; in short: as §1
[18] = target: Cathepsin S (Homo sapiens, UniProt P25774); assay: Inhibition of human recombinant cathepsin S
Cathepsin S, sequence (P25774 whole entry): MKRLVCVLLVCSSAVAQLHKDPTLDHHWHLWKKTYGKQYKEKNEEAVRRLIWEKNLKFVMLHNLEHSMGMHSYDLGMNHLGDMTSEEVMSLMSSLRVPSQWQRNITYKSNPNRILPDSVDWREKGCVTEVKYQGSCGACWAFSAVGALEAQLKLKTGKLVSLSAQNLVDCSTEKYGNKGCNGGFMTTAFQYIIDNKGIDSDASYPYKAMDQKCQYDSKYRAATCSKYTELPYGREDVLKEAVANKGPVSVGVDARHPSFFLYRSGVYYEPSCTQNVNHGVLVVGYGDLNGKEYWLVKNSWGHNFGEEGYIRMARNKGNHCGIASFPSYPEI

[19] = target: Dipeptidyl peptidase 1 (Homo sapiens, UniProt P53634)
Dipeptidyl peptidase 1 (Homo sapiens, UniProt P53634), sequence (P53634 25-134 limits assumed): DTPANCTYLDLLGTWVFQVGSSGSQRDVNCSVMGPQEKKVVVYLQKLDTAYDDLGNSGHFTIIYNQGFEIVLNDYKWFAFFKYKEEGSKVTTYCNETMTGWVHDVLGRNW
Dipeptidyl peptidase 1 (Homo sapiens, UniProt P53634), sequence (P53634 231-394 limits assumed): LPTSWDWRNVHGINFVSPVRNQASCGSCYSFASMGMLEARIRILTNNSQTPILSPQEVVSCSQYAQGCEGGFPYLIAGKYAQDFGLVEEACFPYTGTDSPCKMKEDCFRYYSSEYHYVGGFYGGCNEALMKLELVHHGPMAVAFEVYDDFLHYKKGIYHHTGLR
Dipeptidyl peptidase 1 (Homo sapiens, UniProt P53634), sequence (P53634 395-463 limits assumed): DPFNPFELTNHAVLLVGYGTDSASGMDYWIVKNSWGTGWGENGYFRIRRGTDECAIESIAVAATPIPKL

[20] = target: T5, Dipeptidyl peptidase 1 (Rattus norvegicus, UniProt P80067); assay: Inhibition of rat DPP1 using Gly-Arg-AMC as substrate preincubated for 30 mins followed by substrate addition by fluorometric assay
T5 sequence (P80067 whole entry): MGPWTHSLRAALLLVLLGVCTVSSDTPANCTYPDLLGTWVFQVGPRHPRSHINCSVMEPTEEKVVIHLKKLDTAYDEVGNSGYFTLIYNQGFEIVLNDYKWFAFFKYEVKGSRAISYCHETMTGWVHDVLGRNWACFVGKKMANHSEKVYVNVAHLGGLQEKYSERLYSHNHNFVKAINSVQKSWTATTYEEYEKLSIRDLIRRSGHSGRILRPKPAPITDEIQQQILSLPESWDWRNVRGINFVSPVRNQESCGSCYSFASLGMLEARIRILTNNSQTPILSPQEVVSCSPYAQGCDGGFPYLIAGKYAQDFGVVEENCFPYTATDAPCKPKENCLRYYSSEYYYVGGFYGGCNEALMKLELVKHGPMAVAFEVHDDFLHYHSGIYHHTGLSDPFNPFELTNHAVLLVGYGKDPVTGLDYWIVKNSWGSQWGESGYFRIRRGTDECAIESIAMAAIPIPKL

IC50 [1]: > 20 µM | bioavailability [2]: 92% | CLH [3]: < 1 µL/min/1e6 cells | CLH [4]: < 3.5 µL/min/10^6 cells | IC50 [5]: > 20 µM | logD at 10 µM [6]: 0.8 | clearance [7]: 8 mL/min/kg | bioavailability [8]: 75% | Vd [9]: 1 L/kg | IC50 [10]: > 20 µM | Papp B→A at 2 h, 10 µM [11]: 27 ×10⁻⁶ cm/s | IC50 [12]: > 20 µM | IC50 [13]: 25.1 nM | Papp A→B at 1 h, 10 µM [15]: 9.2 ×10⁻⁶ cm/s | fraction unbound at 6 h, 10 µM [16]: 0.3 | CLH [17]: 1.9 µL/min/1e6 cells | IC50 [18]: > 20 µM | T1/2 [19]: 3 min | IC50 [20]: 20 nM
SMILES: Cn1c(=O)oc2ccc(-c3ccc(C[C@@H](C#N)NC(=O)[C@@H]4CNCCCO4)cc3)cc21 [BRENSOCATIB]
IC50 [14]: > 33 µM
